FLuc act counter = firefly luciferase counter-screen for stimulation assays | P08659 | ATPlite luciferase biochemical, luminescence, 10 min; 0 = ATP-free wells, 1 = DMSO control | activation factor at 10 µM | 200,000 tested, under 10 active;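 active = luciferase activation factor, scaled between plate controls, of at least 2 with compound at 10 µM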
Target sequence (P08659 whole entry, looked up): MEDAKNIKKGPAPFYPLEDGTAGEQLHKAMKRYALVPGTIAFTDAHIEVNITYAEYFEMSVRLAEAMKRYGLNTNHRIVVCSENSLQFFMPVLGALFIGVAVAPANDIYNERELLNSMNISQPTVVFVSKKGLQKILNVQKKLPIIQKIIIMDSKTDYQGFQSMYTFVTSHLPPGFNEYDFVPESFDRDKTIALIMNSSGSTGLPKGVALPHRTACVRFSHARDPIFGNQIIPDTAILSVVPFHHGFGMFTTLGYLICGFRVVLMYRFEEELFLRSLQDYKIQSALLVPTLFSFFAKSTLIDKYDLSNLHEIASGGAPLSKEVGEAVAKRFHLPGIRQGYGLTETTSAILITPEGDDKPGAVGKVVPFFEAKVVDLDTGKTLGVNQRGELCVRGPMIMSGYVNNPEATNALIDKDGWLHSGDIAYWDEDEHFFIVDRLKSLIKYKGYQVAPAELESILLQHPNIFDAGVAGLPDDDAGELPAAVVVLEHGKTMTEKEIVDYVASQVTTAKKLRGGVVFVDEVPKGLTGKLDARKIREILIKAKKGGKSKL
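System: luciferase plus luciferin reagent, cell-free; medium: PBS as buffer for the ATP substrate; dosing: test compounds dosed from 2 mM stocks in 100% DMSO; timing: 10 min post-reagent at room temperature; measured by: luminescence measurement of luciferase light output; evaluation: luciferase activation, seen as luminescence increase over controls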
STAT3 blocker = inhibitors of IL-6 induced STAT3 signaling. hit rate 0.89% among 190,000. AID 862. inhibition, % at 5.5 µM. U3A cells, IL-6 STAT3-luciferase reporter, luminescence; host cell line lacks STAT1;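 active = inhibition above the mean inhibition across all screened compounds plus 3 SD, cut at about 44% in these data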;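 note: 0% = DMSO only wells and 100% = 100 µM nifuroxazide control wells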
STAT1 activator = increases IFN-gamma driven STAT1 reporter signal; NIH 3T3 STAT1-luciferase reporter, luminescence; 100% = IFN-gamma alone, no compound; activation (% of control), % at 5.5 µM; hit rate 2.6% among 200,000; AID 932;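 active = activation above the screen-wide mean activation plus 3 SD, cut at about 130% in these data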;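 note: raw ratio to IFN-gamma control signal so 100% means no change and 0% no light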
STAT1 blocker = inhibitors of IFN-gamma induced STAT1 signaling | NIH 3T3 STAT1-luciferase reporter, luminescence | inhibition, % at 5.5 µM | hit rate 0.35% among 200,000 | AID 920;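 active = inhibition above a set limit, the mean inhibition across all tested compounds plus 3 SD, cut at about 34% in these data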;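 note: 0% = IFN-gamma with DMSO and 100% = IFN-gamma with 300 µM nifuroxazide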
STAT3 activator = STAT3 signaling activation; hit rate 0.91% among 190,000; U3A cells, IL-6 STAT3-luciferase reporter, luminescence; 100% = signal with IL-6 EC80 alone; activation (% of control), % at 5.6 µM;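 active = activation above the screen-wide mean of compound activation plus 3 SD, cut at about 130% in these data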;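 note: 0% = background luminescence of wells with medium and substrate only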
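Material: human STAT1-deficient U3A cells with stable STAT3-luciferase reporter / Probe or stimulus: IL-6 stimulus at 33 ng/mL final / Schedule: 1 h compound pre-exposure, 6 h IL-6 stimulation, 37 °C / Technique: luminescence / Read-out basis: percent of IL-6-only median luminescence / Control set: IL-6-only high control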
FLuc inhib CS = Photinus pyralis luciferase inhibition counter-screen | P08659 | hit rate 1.5% among 200,000 | ATPLite firefly luciferase biochemical luminescence, 10 min | AID 1006 | inhibition, % at 10 µM;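 active = inhibition above about 50% when tested at 10 µM, limit read from the data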
* marks the source's active call; other numbers are inactive results; · = no result given. Rows were chosen to be rich in hits. Some 4.9% of all compounds tested hit in one or more screens of this group.

SMILES	FLuc act counter	STAT3 blocker	STAT1 activator	STAT1 blocker	STAT3 activator	FLuc inhib CS
COC(=O)c1sc(NC(=O)c2ccc(C)o2)nc1C	0.5	7	121	-22	93	52*
CC(C)CCNC(=O)CNC(=S)N(Cc1ccccc1)Cc1cccnc1	1.1	-5	84	18	105	-11
Cn1nnc(NC(=O)c2ccc(C(C)(C)C)cc2)n1	0.2	12	103	-3	93	80*
CN(C)C=Nc1ncc2c3ccccc3n(CCN(C)C)c2c1C#N	1	-2	108	-9	102	-5
CN(C)c1ncnc2c1ncn2C1OC(CO)C(O)C1O (stereo not drawn)	1	44*	43	62*	67	-3
Cc1ccc(N=Cc2c(O)[nH]c3ccccc23)c([N+](=O)[O-])c1	0.9	23	131*	-37	84	12
Cc1cccc(NC(=O)c2ccc(OC3CSC3)cc2)c1	0.2	18	125	-29	87	80*
O=C1c2ccccc2CN1CCSC(=S)N1CCSCC1	0.8	9	134*	-36	99	24
CCOC(=O)c1c(C)[nH]c(C=Nc2ccc(OC)cc2)c1O	0.7	2	120	-20	101	26
CSc1ccc(/C=N/NC(=O)c2ccc(O)cc2)cc1	0.3	-4	126	-29	106	71*
CC(C)C1=Nc2cccc3cccc(c23)N1	1.1	-10	98	3	109	-8
CCCc1nnc(NC(=O)c2cccc(OC)c2)s1	0.9	12	134*	-37	90	6
COC(=O)c1cc(Cl)c(NC(=O)/C=C/c2ccc(Cl)cc2)cc1OC	1.1	10	102	-2	97	-6
COc1ccc(OC)c(NC(=O)C(=O)NCCC2=CCCCC2)c1	1	15	105	-6	89	-3
O=C(NC12CC3CC(CC(C3)C1)C2)c1ccc(-c2ccc(Cl)cc2)o1	0.8	-34	130*	-33	126	22
O=C(CN1CCN(S(=O)(=O)c2ccccc2F)CC1)Nc1ccccc1C(=O)c1ccccc1	1.1	-4	82	19	106	-10
O=C(CSc1ccsc1[N+](=O)[O-])NCc1ccccc1	1	-39	112	-13	135*	2
CC(c1c(O)c2ccccc2[nH]c1=O)C1(C)CCC(O)C(C)(C)O1 (stereo not drawn)	1.1	·	98	1	·	-10
Cc1ccc(S(=O)(=O)Oc2ccc(/C=C(/NC(=O)c3ccccc3)C(=O)NC(C)C(=O)O)cc2)cc1 (stereo not drawn)	1	7	95	3	98	2
Cc1cc(C)c(S(=O)(=O)N2CCCOC2CNC(=O)C(=O)NCc2cccs2)c(C)c1 (stereo not drawn)	1	-2	87	16	100	0
Nc1nonc1C(=O)N/N=C/c1cccc([N+](=O)[O-])c1	1	-3	112	-14	105	4
Cc1cc(C(=O)COC(=O)c2cccn2C)c(C)n1Cc1ccco1	0.2	69*	65	37*	46	80*
COc1ccc(N/C=C\C(=O)c2ccc3c(c2)OCO3)cc1	0.1	30	112	-13	73	89*
CCCCn1c(/N=C/c2ccc(N(C)C)cc2)nc2ccccc21	0.4	-4	91	10	103	61*
COc1ccc(/C=C/C(=O)c2ccc(O)cc2)cc1	0.2	·	112	-14	·	75*
SMILES	FLuc act counter	STAT3 blocker	STAT1 activator	STAT1 blocker	STAT3 activator	FLuc inhib CS
COc1ccc(O[C@H]2C=C[C@@H](c3ccccc3)O[C@@H]2COC(=O)CC/C(C)=N/OC[C@@H](O)[C@H]2O[C@@H]3OC(C)(C)O[C@@H]3[C@H]2O)cc1	1	1	92	9	96	-3
O=C(N/N=C/c1ccc[nH]1)c1ccc(COc2cccc3cccnc23)cc1	1	70*	114	-15	42	4
COc1ccc(-c2nc(NC(=O)c3n[nH]c(=O)c4ccccc34)sc2C)cc1	1.1	0	106	-6	100	-7
Cc1scc(C(=O)N2CCN(c3ccc(Cl)cc3)CC2)c1C	1	15	91	7	92	-2
COc1ccc(OC)c(/C=C/C(=O)OCC(=O)Nc2cccc(Oc3ccccc3)c2)c1	1.1	3	105	-6	98	-8
Fc1cc(F)c2nc(N3CCCC3)sc2c1	0.9	10	131*	-35	95	9
Cc1c(-c2cccc(NC(=O)c3cccs3)c2)nc2ncccn12	1	2	96	4	103	-4
CCN(CC)CCn1c2ccccc2c2cnc(N)c(C#N)c21	1.1	-74	176*	-83	169*	-6
COC(=O)c1sccc1NC(=O)Nc1ccc(Cl)c(Cl)c1	1	-1	144*	-49	108	-1
CCOC(=O)N1CCC(NC(=O)C2CCN(S(=O)(=O)c3ccc4c(c3)oc(=O)n4C)CC2)CC1	1	8	97	2	95	-4
COC(=O)c1ccccc1C(=O)N1CCCC(CCC(=O)NCc2ccc(F)c(F)c2)C1 (stereo not drawn)	1.1	-3	101	-2	106	-7
O=C(NC1CCCCCC1)C(=S)NC1CCCCC1	1	-1	118	-23	105	1
Cc1ccc(NC(=O)c2ccc(Cl)nc2)cc1	0.9	-24	131*	-32	120	9
COc1ccc(C(=O)N=c2sc3ccccc3n2C)cc1OC	0.9	8	122	-23	101	14
Cc1cc(NC(=O)CCC(=O)NNC(=O)c2ccc(C(C)(C)C)cc2)no1	0.2	-12	117	-19	107	78*
O=C1C(=Cc2ccco2)C(=O)c2ccccc21	0.8	-15	101	-1	111	16
C#CCN(C(=O)Nc1ccccc1)c1ccccc1	1	10	100	0	91	-2
Cc1ccc(C(=O)/C=C\C(=O)c2ccc(C)cc2)cc1	1	8	93	8	95	0
O=C(Cc1cccs1)Nc1ccc(-c2nc3ccccc3[nH]2)cc1	0.5	-13	145*	-51	115	47
CCN(CC)C(=O)Cn1cc(C(=O)C2CC2)c2ccccc21	1	1	95	4	102	-4
CC1(C)CC(=O)C(C(=O)/C=C/c2ccco2)C(=O)C1	0.9	3	78	22	99	6
O=C(Nc1ccc(OC(F)(F)F)cc1)C1=NCCN1	0.4	8	115	-16	97	63*
c1ccc(-c2noc(-c3cccc4ccccc34)n2)cc1	0.8	-100	142*	-46	192*	19
Cc1ccc(NC(=S)N2CCC(c3ccccc3)C2)c(Cl)c1 (stereo not drawn)	0.3	39	93	8	70	74*
CCOC(=O)N1CCN(C(=O)CCSc2ccccc2)CC1	1	-2	134*	-37	108	-3
COC(=O)COc1cccc(NC(=O)c2ccc(C)cc2)c1	0.7	11	75	27	94	34

Compound activity: PubChem BioAssay, several laboratories
